Kir21 block – Kir2.1 (mouse) channel inhibition; hit rate 0.85% among 310,000; P35561; B-score at 10 µM; HEK293-Kir2.1, FluxOR thallium flux fluorescence; hits give low values;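 active = fluorescence ratio B-score at or below minus 3 SD of library scores, with starting-brightness B-score within 2 SD, cut at about -4.2 in these data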;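 note: channel flux triggered by added potassium and thallium sulfate stimulus; B-score of peak minus minimum fluorescence over baseline after thallium stimulus; more negative B-score means stronger Kir2.1 block with less thallium influx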
hERG protect – shields human hERG channel from block by proarrhythmic agents | Q12809 | CHO-hERG, FluxOR thallium flux, dofetilide IC70 present | hit rate 0.51% among 310,000 | activation (rescue from dofetilide block), less the hit threshold, % at 10 µM | AID 1511;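 active = activation above the mean of controls blocked by dofetilide plus 5 SD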;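 note: thallium influx through hERG after potassium depolarization seen as dye fluorescence rise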
KCNQ1 block – inhibitors of human KCNQ1 potassium channel; hit rate 1.3% among 310,000; AID 2642; CHO-K1 KCNQ1, FluxOR thallium flux fluorescence; hits give high values; B-score at 10 µM; P51787;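 active = compounds whose thallium flux B-score, printed positive for inhibition, exceeds three library SD while starting fluorescence stays within three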;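 note: channel opened by potassium depolarization with thallium stimulus after 20 min compound exposure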
KCNK9 inh – blocks the human KCNK9 two-pore domain potassium channel; HEK293 KCNK9, FluxOR thallium flux fluorescence; hits give low values; B-score at 10 µM; hit rate 1.2% among 310,000;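 active = ratio B-score over 3 SD below the library mean, with starting fluorescence within 5 SD of its mean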;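 note: negative B-score means less thallium flux so channel inhibition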
KCNK3 inh – human KCNK3 channel inhibition, primary screen; O14649; CHO-KCNK3 thallium flux, FluxOR fluorescence; hits give low values; B-score at 10 µM; hit rate 0.84% among 340,000;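 active = B-score under library mean minus 4 SD, starting fluorescence ratio at most library mean plus 5 SD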;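 note: more negative B-score means stronger inhibition of thallium flux through KCNK3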
Target sequence (O14649 whole entry, looked up): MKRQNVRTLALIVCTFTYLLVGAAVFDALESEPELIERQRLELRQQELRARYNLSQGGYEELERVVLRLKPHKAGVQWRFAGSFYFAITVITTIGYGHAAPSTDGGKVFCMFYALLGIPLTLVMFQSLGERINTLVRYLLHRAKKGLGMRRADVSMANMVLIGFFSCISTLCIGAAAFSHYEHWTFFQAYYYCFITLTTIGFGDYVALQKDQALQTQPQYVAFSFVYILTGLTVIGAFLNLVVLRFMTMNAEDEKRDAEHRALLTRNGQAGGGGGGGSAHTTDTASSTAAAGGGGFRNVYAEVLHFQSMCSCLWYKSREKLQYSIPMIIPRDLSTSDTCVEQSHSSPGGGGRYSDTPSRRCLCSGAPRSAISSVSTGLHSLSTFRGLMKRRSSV
KCNQ1 pot – human KCNQ1 channel potentiation or activation; P51787; B-score at 10 µM; AID 2648; hit rate 0.35% among 310,000; CHO-K1 KCNQ1, thallium flux FluxOR fluorescence; hits give high values;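 active = fluorescence ratio B-score, a plate-corrected score, at least three library SD, with initial intensity B-score within 5 SD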
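assay system = KCNQ1-transfected CHO-K1 cells | medium = assay buffer with matched DMSO | probe or stimulus = depolarizing K+/Tl+ stimulus, K2SO4 and Tl2SO4 each 12.5 mM in 5x stock | dosing = single dose | incubation = dye 90 min, compound 20 min, room temperature | detection = kinetic FluxOR fluorescence, 10 s baseline plus 110 s post-stimulus | evaluation = ratio B score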
KCNK9 inh conf – human KCNK9 inhibitor confirmation. inhibition, % at 10 µM. shares compounds with KCNK9 inh. HEK293 KCNK9 cells, FluxOR thallium flux fluorescence. AID 492992. hit rate 43% among 4,900;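 active = thallium signal inhibited by more than 5 SD of the compound-free buffer control wells, on both duplicate plates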;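 note: 0% = assay buffer control wells without compound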
Kir21 sel – mouse Kir2.1 off-target activity of KCNK9 modulators | shares compounds with KCNK9 inh | Kir2.1 cells, FluxOR thallium flux fluorescence | inhibition, % at 10 µM | hit rate 4% among 4,900;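 active = thallium signal drop more than 5 SD beyond the mean of the no-compound control wells, seen in both duplicate plates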;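 note: signal is fluorescence rise after thallium addition divided by baseline fluorescence; plate controls were assay buffer only for no effect and full block by chlorpromazine control for full effect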
HEK293 Tl ctr – second counter-screen for KCNK9 modulators: effect in non-induced cells | inhibition, % at 10 µM | non-induced KCNK9-HEK293, FluxOR thallium flux | shares compounds with KCNK9 inh | hit rate 40% among 4,900;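 active = thallium signal drop beyond 5 SD of the untreated control mean, on both duplicate plates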;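 note: plate controls were buffer only IC0 wells for no effect and SID17386958 at its maximal inhibitory level for full effect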
The depositor's hits bear a star; i = inactive; nt = not tested or not shown. In the library only some 3.7% were active in any assay of this set; here they are far more common.

SMILES	Kir21 block	hERG protect	KCNQ1 block	KCNK9 inh	KCNK3 inh	KCNQ1 pot	KCNK9 inh conf	Kir21 sel	HEK293 Tl ctr
CCOC(=O)Cn1c(=O)cc(C)c2cccc(C)c21	-1.3	-15	i	i	i	i	i	i	i
CCOc1cc(/C=C2/C(=N)N3C(=NC2=O)SN=C3S(C)(=O)=O)ccc1OS(=O)(=O)c1ccccc1	1.3	-25	i	i	i	i	i	i	i
c1csc(C(c2nnnn2C2CCCCC2)N2CCCC3(CCCCC3)C2)c1 (centres undefined)	0.16	-13	i	i	i	i	nt	nt	nt
CCOc1ccc(/C=C2\SC(=S)N(NS(=O)(=O)c3ccc(C)cc3)C2=O)cc1OC	0.72	-18	i	i	i	i	i	i	i
CC1CN(C(=O)CCCN2C(=O)c3ccccc3C2=O)CC(C)O1 (centres undefined)	0.64	0	i	i	i	i	nt	nt	nt
CC(=O)N(CCC(Cc1ccccc1)c1ccc2c(c1)OCO2)Cc1ccccc1F (centres undefined)	-0.62	-6	6*	-16*	i	i	28%*	i	i
Cc1cc(C)cc(CC2CC(=O)N(c3cc(C)ccc3C)C2=O)c1 (centres undefined)	-1.9	-3	i	i	i	i	i	i	i
O=C(c1ccc(F)cc1)N1CCN(c2cc(N3CCCCC3)c(F)cc2[N+](=O)[O-])CC1	-0.49	-8	i	i	i	i	i	i	i
Cc1ccc(N(C)C(=O)c2ccc3c(Cl)c4c(nc3c2)CCC4)cc1C	-2.2	-18	i	i	i	i	i	i	i
Clc1cccc(C2CCN(Cc3nc(CC4CC4)no3)C2)c1 (centres undefined)	-2.2	-9	i	i	i	i	i	i	i
C/C(=N\NC(=O)c1ccccc1O)C1C(=O)c2ccccc2C1=O	0.93	-31	11*	i	i	i	i	i	24%*
Cc1cc(C(=O)OCC(=O)N(C)c2ccccc2)ccc1[N+](=O)[O-]	0.78	-7	i	i	i	i	nt	nt	nt
Clc1cccc(N2CCN(Cc3nnc(-c4ccccc4)o3)CC2)c1	-0.29	-13	i	i	i	i	i	i	i
Cc1ccc(OCc2cc(C(=O)N3CCN(CC(=O)NC(C)C)CC3)no2)cn1	-0.84	-7	i	i	i	i	nt	nt	nt
Brc1cccc(OCCN2CCCCC2)c1	0.18	-5	i	i	i	i	nt	nt	nt
CNc1ncnc2c1cnn2C1CCCCO1 (centres undefined)	nt	nt	nt	nt	i	nt	nt	nt	nt
CCN(CC)S(=O)(=O)c1cc(NC(=O)C(C)N2CCc3ccccc32)ccc1C (centres undefined)	1.9	-14	i	i	i	i	nt	nt	nt
COc1cnc(SCc2ccc(Cl)cc2Cl)nc1Cl	1.4	-6	i	i	i	i	i	i	30%*
O=C(Nc1nc(-c2cccs2)c(-c2ccccc2)s1)c1ccco1	0.11	-16	i	-9*	i	i	62%*	i	26%*
O=C(Nc1sc2c(c1C(=O)NCc1ccco1)CCCC2)c1ccc2c(c1)OCO2	-0.57	-4	i	-10*	i	i	42%*	i	i
c1ccc(COc2cccc(CN3CCN(c4ccccn4)CC3)c2)cc1	0	-20	i	-9.1*	i	i	35%*	i	27%*
CC1Cc2ccccc2N1C(=O)CN1CCc2ccccc2C1 (centres undefined)	-0.36	-13	i	i	i	i	i	i	i
CC(C)N(Cc1nc(-c2ccc(Cl)cc2)no1)C(=O)C12CC3CC(CC(C3)C1)C2	0.08	-10	i	i	i	i	i	i	i
CC(=O)c1c(C)[nH]c(C(=O)COC(=O)c2c(-c3ccccc3)noc2C)c1C	nt	nt	nt	nt	i	nt	nt	nt	nt
COc1ccccc1CNC(=O)c1ccccc1OCc1ccc(F)cc1	-6.5*	-14	i	-8.8*	i	i	70%*	39%*	28%*
SMILES	Kir21 block	hERG protect	KCNQ1 block	KCNK9 inh	KCNK3 inh	KCNQ1 pot	KCNK9 inh conf	Kir21 sel	HEK293 Tl ctr
COc1ccc(C2C(C(N)=O)=C(C)Nc3nc(CCCO)nn32)cc1OC (centres undefined)	-1.9	-4	i	i	i	i	nt	nt	nt
O=C(CCc1nc2ccccc2c(=O)[nH]1)Nc1cc(C(F)(F)F)ccc1N1CCOCC1	-0.5	-7	i	i	i	i	nt	nt	nt
COC(=O)c1ccccc1NC(=O)C1CCN(C(=O)c2ccc(OC)cc2)CC1	0.69	-7	i	i	i	i	i	i	i
COc1cccc(OCC(O)CN2CCc3ccccc3C2)c1 (centres undefined)	-0.16	-4	i	i	i	i	nt	nt	nt
CCN(CC)S(=O)(=O)c1ccc(N2CCOCC2)c(NC(=O)C23CC4CC(CC(Cl)(C4)C2)C3)c1	0.65	-10	i	i	i	i	i	i	i
Cc1ccc(S(=O)(=O)Nc2ccccc2C(=O)Nc2nc(-c3ccc(F)cc3)cs2)cc1	-1.5	-16	i	-10*	i	i	64%*	i	39%*
C#CCn1c(S(=O)(=O)Cc2ccc(C)cc2)nc(-c2ccccc2)c1-c1ccccc1	1.1	-14	i	-12*	i	i	59%*	i	36%*
Cc1ccc2cc(/C=C(\C#N)C(N)=O)c(N3CCCCC3)nc2c1	-0.45	-6	i	i	i	i	nt	nt	nt
CC(C)CN(CCOc1cccc(N2C(=O)C3=C(CCCC3)C2=O)c1)CC(C)C	0.31	-9	i	i	i	i	i	i	i
C[C@@H](Oc1ccccc1)c1nnn(Cc2ccccc2)c1-c1c([C@@H](C)Oc2ccccc2)nnn1Cc1ccccc1	0	-8	i	-12*	nt	i	i	i	36%*
CCOc1ccc(NS(=O)(=O)c2ccc(-c3coc(C)n3)cc2)cc1	2.2	-2	i	i	i	i	nt	nt	nt
O=C(CN1CCN(c2ccccc2Cl)CC1)NC1CCCc2ccccc21 (centres undefined)	0.3	-10	i	i	i	i	i	i	i
COc1cccc(CC2(CO)CCCN(Cc3ccc(C)s3)C2)c1 (centres undefined)	-2	-4	i	i	i	i	nt	nt	nt
CCCCCCCn1c2c(c(=N)c3c1CCC3)CCCC2	-6.5*	-28	6*	-9.9*	i	i	70%*	78%*	36%*
CN(C(=O)COc1ccc(Cl)cc1Cl)c1nnc(C23CC4CC(CC(C4)C2)C3)s1	0.43	-7	i	i	i	i	i	i	i
Cc1c(NC(=S)NC(=O)c2ccccc2Cl)c(=O)n(-c2ccccc2)n1C	-0.11	-3	i	i	i	i	nt	nt	nt
